Test results from ChEMBL document CHEMBL1143284, “Synthesis of riccardin C and its seven analogues. Part 1: The role of their phenolic hydroxy groups as LXRalpha agonists” (Bioorg Med Chem Lett, 2009).
Activity calls are given as the source filed them. The calls are words filed in the database; no cut-off is given here.

Tests used:
[1] = molecular target: T1, Oxysterols receptor LXR-beta (Homo sapiens) (UniProt P55055); test: Agonist activity at full length LXRbeta expressed in african green monkey COS1 cells co-transfected with RXRalpha assessed as increase in LXR-response element driven luciferase reporter gene transactivation at 10 to 30 uM after 24 hrs; details: COS-1
T1 sequence (whole entry): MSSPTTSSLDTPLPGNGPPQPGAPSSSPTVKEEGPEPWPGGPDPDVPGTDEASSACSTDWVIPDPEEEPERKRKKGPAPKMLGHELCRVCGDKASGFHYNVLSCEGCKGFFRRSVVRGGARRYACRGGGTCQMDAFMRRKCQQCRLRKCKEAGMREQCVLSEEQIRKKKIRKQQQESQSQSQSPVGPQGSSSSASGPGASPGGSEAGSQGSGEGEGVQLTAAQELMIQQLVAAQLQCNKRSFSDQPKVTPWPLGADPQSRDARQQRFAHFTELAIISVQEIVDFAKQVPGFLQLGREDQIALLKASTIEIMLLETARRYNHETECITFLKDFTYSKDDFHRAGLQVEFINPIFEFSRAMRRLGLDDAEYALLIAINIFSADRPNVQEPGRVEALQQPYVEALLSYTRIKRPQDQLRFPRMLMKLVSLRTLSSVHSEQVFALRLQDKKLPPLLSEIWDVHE

[2] = molecular target: T2, Oxysterols receptor LXR-alpha (Homo sapiens) (UniProt Q13133); test: Agonist activity at full length LXRalpha expressed in african green monkey COS1 cells co-transfected with RXRalpha assessed as increase in LXR-response element driven luciferase reporter gene transactivation at 10 to 30 uM after 24 hrs; details: COS-1
T2 sequence (whole entry): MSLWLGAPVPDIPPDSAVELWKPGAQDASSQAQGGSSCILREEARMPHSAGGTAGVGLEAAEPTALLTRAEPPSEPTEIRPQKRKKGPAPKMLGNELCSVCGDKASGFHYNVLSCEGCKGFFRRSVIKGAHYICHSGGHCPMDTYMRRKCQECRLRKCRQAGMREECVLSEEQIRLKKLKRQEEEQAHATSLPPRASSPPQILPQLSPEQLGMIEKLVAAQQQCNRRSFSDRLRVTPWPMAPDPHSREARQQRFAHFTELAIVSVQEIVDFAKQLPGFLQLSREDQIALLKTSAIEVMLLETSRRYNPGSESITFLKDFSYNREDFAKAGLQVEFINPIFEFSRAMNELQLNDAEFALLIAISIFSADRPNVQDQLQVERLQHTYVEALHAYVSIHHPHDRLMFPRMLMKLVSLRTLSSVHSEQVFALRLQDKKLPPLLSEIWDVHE

[3] = molecular target: T1, Oxysterols receptor LXR-beta (Homo sapiens); test: Activation of full length LXRbeta expressed in african green monkey COS7 cells co-transfected with RXRalpha assessed as increase in LXR-response element driven luciferase reporter gene transactivation after 24 hrs; type: cell-based; details: COS-7
Procedure, shortened: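 Transient LXR/RXRα luciferase reporter assay in COS cells with β-galactosidase as internal control. Cells treated 24 h with test compounds at 10 or 30 μM, or TO901317 at 100 nM, in the presence of compactin to deplete endogenous LXR ligands. Luciferase activity in cell extracts normalized to β-galactosidase and expressed as fold induction over vehicle-treated cells.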

SMILES | Activity [1] | Activity [2] | Activity [3]
COc1ccc2c(c1)CCc1ccc(cc1)Oc1cc(ccc1O)CCc1ccc-2c(O)c1 | inactive | inactive | 
COc1ccc2c(c1)CCc1ccc(cc1)Oc1cc(ccc1OC)CCc1ccc-2c(O)c1 | inactive | inactive | 
Oc1ccc2c(c1)CCc1ccc(cc1)Oc1cc(ccc1O)CCc1ccc-2c(O)c1 |  |  | inactive
COc1ccc2c(c1)CCc1ccc(cc1)Oc1cc(ccc1OC)CCc1ccc-2c(OC)c1 | inactive | inactive | 

Other lines, results leading:

Activity [1] | Activity [2] | Activity [3] | SMILES
inactive | inactive |  | COc1cc2ccc1-c1ccc(O)cc1CCc1ccc(cc1)Oc1cc(ccc1O)CC2
inactive | inactive |  | COc1ccc2cc1Oc1ccc(cc1)CCc1cc(O)ccc1-c1ccc(cc1OC)CC2
inactive | inactive |  | COc1ccc2cc1Oc1ccc(cc1)CCc1cc(O)ccc1-c1ccc(cc1O)CC2
inactive | inactive |  | COc1ccc2c(c1)CCc1ccc(cc1)Oc1cc(ccc1O)CCc1ccc-2c(OC)c1
